Experiment [1] has as its system A549. Nature of the experiment: Cytotoxicity against human A549 cells after 72 hrs by MTT assay. The class given is functional, cell-based. Particulars: A549, 72 h. Summed up:
(§1)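 A549 human NSCLC cells kept in MEM with 10% FBS, penicillin/streptomycin and amphotericin B at 37 °C under humidified 5% CO2. Seeded at 1x10⁴ cells/well and left 24 h, then exposed to a range of concentrations for 48 h or 72 h at 37 °C. MTT (1 mg/mL) added for 4 h, formazan dissolved in DMSO, absorbance read at 540 nm. IC50 taken against untreated controls by log(compound) vs normalized response (variable slope) fit, with 95% CI.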

Experiment [2] concerns A549. The experiment is described as follows: Ratio of IC50 for human A549 cells after 48 hrs to IC50 for human A549 cells after 72 hrs. The class given is functional. In short, it runs like this:
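Ratio of the 48 h to the 72 h IC50 in A549 cells. Both IC50s come from the MTT assay (1x10⁴ cells/well, 24 h attachment, then 48 h or 72 h compound exposure). Each was fitted by log(compound) vs normalized response nonlinear regression (variable slope), relative to untreated controls.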

The test system of experiment [3] is A549. The experiment is described as follows: Cytotoxicity against human A549 cells after 48 hrs by MTT assay. It counts as functional, cell-based. Particulars: A549, 48 h. Summed up:
as §1
(Tetrazolium assays rely on reduction of a dye to a coloured formazan, in cell work by metabolically active cells.)

The term IC50 denotes the concentration at which inhibition is half-maximal. With `CC(=O)OC(C)(C)/C=C/C(=O)[C@](C)(O)[C@H]1[C@H](O)C[C@@]2(C)[C@@H]3CC=C4[C@@H](Cc5sc(N)nc5C4(C)C)[C@]3(C)C(=O)C[C@]12C`, the IC50 with A549 [1] turned out to be 11.5 µM; in the experiment with A549 [3], 28.8 µM. For the same compound, the “Ratio IC50” value with A549 [2] is 2.5.

Source of the values: ChEMBL document CHEMBL2016559, “Synthesis and cytotoxic activity evaluation of dihydrocucurbitacin B and cucurbitacin B derivatives” (Bioorg Med Chem, 2012).
